Test results reported in ChEMBL document CHEMBL1135709, “2,6-Di(omega-aminoalkyl)-2,5,6,7-tetrahydropyrazolo[3,4,5-mn]pyrimido[5,6,1-de]acridine-5,7-diones: novel, potent, cytotoxic, and DNA-binding agents” (J Med Chem, 2002).

Key:
DU-145 [1] = assay: Percent growth of NCI cell line, prostate: DU-145 exposed for 48 hr at 10e-6 concentration; type: functional, Homo sapiens
Procedure, shortened: (§1)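 NCI panel cell lines exposed 48 h to 10^-8, 10^-6 and 10^-4 M drug; read-out is percent growth at each concentration.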

HCT-15 [2] = assay: Percent growth of NCI cell line, colon: HCT-15 exposed for 48 hr at 10e-4 concentration; type: functional, Homo sapiens; procedure, shortened: as §1
OVCAR-4 [3] = assay: Percent growth of NCI cell line, ovarian: OVCAR-4 exposed for 48 hr at 10e-8 concentration; type: functional, Homo sapiens; procedure, shortened: as §1
NCI-H460 [4] = assay: Percent growth of NCI cell line, lung-nsc: NCI-H460 exposed for 48 hr at 10e-8 concentration; type: functional, Homo sapiens; procedure, shortened: as §1
786-0 [5] = assay: Percent growth of NCI cell line, renal: 786-0 exposed for 48 hr at 10e-8 concentration; type: functional, Homo sapiens; procedure, shortened: as §1
[6] = Percent growth of NCI cell line, leucemia K562 exposed for 48 hr at 10e-4 concentration; type: functional, Homo sapiens; procedure, shortened: as §1
HCT-15 [7] = assay: Percent growth of NCI cell line, colon: HCT-15 exposed for 48 hr at 10e-6 concentration; type: functional, Homo sapiens; procedure, shortened: as §1
Calf thymus DNA = assay: CT-DNA binding required to produce a 50% drop in fluorescence of DNA-bound ethidium.; type: nucleic-acid assay; conditions: Bos taurus
Procedure, shortened: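 Ethidium displacement from calf thymus DNA in 10 mM Na2HPO4, 10 mM NaH2PO4, 1 mM EDTA, pH 7.0, containing 1.26 μM ethidium bromide and 1 μM CT-DNA. Drug added serially from ~5 mM DMSO stock; 20 °C; fluorescence excitation 546 nm, emission 595 nm. C50 = drug concentration lowering DNA-bound ethidium fluorescence by 50%, mean of three determinations.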

[8] = Percent growth of NCI cell line, leucemia K562 exposed for 48 hr at 10e-8 concentration; type: functional, Homo sapiens; procedure, shortened: as §1
LoVo [9] = assay: Cytotoxicity activity on LoVo human adenocarcinoma cell line after 144 hr of drug exposure; type: functional, cell-based
Procedure, shortened: (§2)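 LoVo (sensitive) and LoVo/Dx (resistant) human colon adenocarcinoma cells seeded at 2.5 × 10^5 cells/mL medium; drug solutions added to culture.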

DU-145 [10] = assay: Percent growth of NCI cell line, prostate: DU-145 exposed for 48 hr at 10e-4 concentration; type: functional, Homo sapiens; procedure, shortened: as §1
HCT-15 [11] = assay: Percent growth of NCI cell line, colon: HCT-15 exposed for 48 hr at 10e-8 concentration; type: functional, Homo sapiens; procedure, shortened: as §1
786-0 [12] = assay: Percent growth of NCI cell line, renal: 786-0 exposed for 48 hr at 10e-6 concentration; type: functional, Homo sapiens; procedure, shortened: as §1
SNB-19 [13] = assay: Percent growth of NCI cell line, CNS: SNB-19 exposed for 48 hr at 10e-6 concentration; type: functional, Homo sapiens; procedure, shortened: as §1
NCI-H460 [14] = assay: Percent growth of NCI cell line, lung-nsc: NCI-H460 exposed for 48 hr at 10e-4 concentration; type: functional, Homo sapiens; procedure, shortened: as §1
HT-29 = assay: In vitro cytotoxic potency against HT-29 (human colon adenocarcinoma) cell line.; type: functional, cell-based
NCI-H460 [15] = assay: Percent growth of NCI cell line, lung-nsc: NCI-H460 exposed for 48 hr at 10e-6 concentration; type: functional, Homo sapiens; procedure, shortened: as §1
786-0 [16] = assay: Percent growth of NCI cell line, renal: 786-0 exposed for 48 hr at 10e-4 concentration; type: functional, Homo sapiens; procedure, shortened: as §1
LoVo [17] = assay: Cytotoxicity activity on LoVo human adenocarcinoma cell line after 1 hr of drug exposure; type: functional, cell-based
Procedure, shortened: (§3)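 LoVo (sensitive) and LoVo/Dx (resistant) human colon adenocarcinoma cells seeded at 2.5 × 10^5 cells/mL medium; drug solutions added to culture. IC50 = drug concentration inhibiting cell growth by 50%, assays in triplicate.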

LOX IMVI [18] = assay: Percent growth of NCI cell line, melanoma: LOX IMVI exposed for 48 hr at 10e-6 concentration; type: functional, Homo sapiens; procedure, shortened: as §1
LoVo [19] = assay: Cytotoxicity activity on LoVo/Dx human adenocarcinoma cell line after 144 hr of drug exposure; type: functional, cell-based; procedure, shortened: as §2
LOX IMVI [20] = assay: Percent growth of NCI cell line, melanoma: LOX IMVI exposed for 48 hr at 10e-8 concentration; type: functional, Homo sapiens; procedure, shortened: as §1
LoVo [21] = assay: Cytotoxicity activity on LoVo/Dx human adenocarcinoma cell line after 1 hr of drug exposure; type: functional, cell-based; procedure, shortened: as §3
MCF7 [22] = assay: Percent growth of NCI cell line, breast: MCF-7 exposed for 48 hr at 10e-8 concentration; type: functional, Homo sapiens; procedure, shortened: as §1
OVCAR-4 [23] = assay: Percent growth of NCI cell line, ovarian: OVCAR-4 exposed for 48 hr at 10e-4 concentration; type: functional, Homo sapiens; procedure, shortened: as §1
LOX IMVI [24] = assay: Percent growth of NCI cell line, melanoma: LOX IMVI exposed for 48 hr at 10e-4 concentration; type: functional, Homo sapiens; procedure, shortened: as §1
SNB-19 [25] = assay: Percent growth of NCI cell line, CNS: SNB-19 exposed for 48 hr at 10e-8 concentration; type: functional, Homo sapiens; procedure, shortened: as §1
MCF7 [26] = assay: Percent growth of NCI cell line, breast: MCF-7 exposed for 48 hr at 10e-6 concentration; type: functional, Homo sapiens; procedure, shortened: as §1
DU-145 [27] = assay: Percent growth of NCI cell line, prostate: DU-145 exposed for 48 hr at 10e-8 concentration; type: functional, Homo sapiens; procedure, shortened: as §1
MCF7 [28] = assay: Percent growth of NCI cell line, breast: MCF-7 exposed for 48 hr at 10e-4 concentration; type: functional, Homo sapiens; procedure, shortened: as §1
OVCAR-4 [29] = assay: Percent growth of NCI cell line, ovarian: OVCAR-4 exposed for 48 hr at 10e-6 concentration; type: functional, Homo sapiens; procedure, shortened: as §1
[30] = Percent growth of NCI cell line, leucemia K562 exposed for 48 hr at 10e-6 concentration; type: functional, Homo sapiens; procedure, shortened: as §1
SNB-19 [31] = assay: Percent growth of NCI cell line, CNS: SNB-19 exposed for 48 hr at 10e-4 concentration; type: functional, Homo sapiens; procedure, shortened: as §1

| Compound | Growth (DU-145 [1]) [%] | Growth (HCT-15 [2]) [%] | Growth (OVCAR-4 [3]) [%] | Growth (NCI-H460 [4]) [%] | Growth (786-0 [5]) [%] | Growth [6] [%] | Growth (HCT-15 [7]) [%] | C50 (Calf thymus DNA) [µM] | Growth [8] [%] | IC50 (LoVo [9]) [nM] | Growth (DU-145 [10]) [%] | Growth (HCT-15 [11]) [%] | Growth (786-0 [12]) [%] | Growth (SNB-19 [13]) [%] | Growth (NCI-H460 [14]) [%] | IC50 (HT-29) [nM] | Growth (NCI-H460 [15]) [%] | Growth (786-0 [16]) [%] | IC50 (LoVo [17]) [nM] | Growth (LOX IMVI [18]) [%] | further results |
| --- | --- | --- | --- | --- | --- | --- | --- | --- | --- | --- | --- | --- | --- | --- | --- | --- | --- | --- | --- | --- | --- |
| COc1ccc2c(c1)c1nn(CCN(C)C)c3ccc4c(=O)n(CCN(C)C)c(=O)n2c4c13 | -11 | -80 | 40 | 9 | 28 | -81 | -31 | 0.052 | 47 | 13 | -77 | 36 | -26 | -15 | -95 | 11 | -60 | -96 | 290 | -19 | IC50 (LoVo [19]): 1.8 nM; Growth (LOX IMVI [20]): 62%; IC50 (LoVo [21]): 140 nM; Growth (MCF7 [22]): 49%; Growth (OVCAR-4 [23]): -82%; Growth (LOX IMVI [24]): -80%; Growth (SNB-19 [25]): 62%; Growth (MCF7 [26]): -27%; Growth (DU-145 [27]): 54%; Growth (MCF7 [28]): -89%; Growth (OVCAR-4 [29]): -73%; Growth [30]: -14%; Growth (SNB-19 [31]): -62% |
| CN(C)CCn1c(=O)c2ccc3c4c(nn3CCN(C)C)c3cc(O)ccc3n(c1=O)c24 | 0 | -68 | 70 | 71 | 43 | -66 | 21 | 0.056 | 84 | 11 | -50 | 85 | -11 | -1 | -74 | 39 | -23 | -82 | 220 | -48 | IC50 (LoVo [19]): 170 nM; Growth (LOX IMVI [20]): 63%; IC50 (LoVo [21]): 80 nM; Growth (MCF7 [22]): 60%; Growth (OVCAR-4 [23]): -60%; Growth (LOX IMVI [24]): -79%; Growth (SNB-19 [25]): 65%; Growth (MCF7 [26]): -17%; Growth (DU-145 [27]): 71%; Growth (MCF7 [28]): -64%; Growth (OVCAR-4 [29]): -19%; Growth [30]: 7%; Growth (SNB-19 [31]): -72% |
| CN(C)CCn1c(=O)c2ccc3c4c(nn3CCN(C)C)c3cc([N+](=O)[O-])ccc3n(c1=O)c24 | -16 | -89 | 57 | 47 | 36 | -38 | -4 | 0.07 | 82 | 16 | -94 | 68 | -25 | 2 | -94 | 0.98 | -19 | -99 | 520 | 5 | IC50 (LoVo [19]): 13 nM; Growth (LOX IMVI [20]): 79%; IC50 (LoVo [21]): 190 nM; Growth (MCF7 [22]): 81%; Growth (OVCAR-4 [23]): -96%; Growth (LOX IMVI [24]): -89%; Growth (SNB-19 [25]): 75%; Growth (MCF7 [26]): -12%; Growth (DU-145 [27]): 82%; Growth (MCF7 [28]): -93%; Growth (OVCAR-4 [29]): -55%; Growth [30]: 6%; Growth (SNB-19 [31]): -93% |
| CN(C)CCn1c(=O)c2ccc3c4c(nn3CCN3CCCC3)c3cc([N+](=O)[O-])ccc3n(c1=O)c24 | – | – | – | – | – | – | – | 0.048 | – | – | – | – | – | – | – | 1.4 | – | – | – | – | – |
| COc1ccc2c(c1)c1nn(CCN3CCCC3)c3ccc4c(=O)n(CCN(C)C)c(=O)n2c4c13 | – | – | – | – | – | – | – | 0.065 | – | – | – | – | – | – | – | 0.17 | – | – | – | – | – |
| CN(C)CCCn1c(=O)c2ccc3c4c(nn3CCN(C)C)c3ccccc3n(c1=O)c24 | – | – | – | – | – | – | – | 0.12 | – | – | – | – | – | – | – | 37 | – | – | – | – | – |
| O=C1c2c(O)ccc(O)c2C(=O)c2c(NCCNCCO)ccc(NCCNCCO)c21 | – | – | – | – | – | – | – | 0.037 | – | – | – | – | – | – | – | – | – | – | – | – | – |
| CN(C)CCCn1nc2c3cc(O)ccc3n3c(=O)n(CCN(C)C)c(=O)c4ccc1c2c43 | – | – | – | – | – | – | – | 0.0066 | – | – | – | – | – | – | – | 61 | – | – | – | – | – |
| CN(C)CCn1c(=O)c2ccc3c4c(nn3CCN3CCCCC3)c3cc(N)ccc3n(c1=O)c24 | – | – | – | – | – | – | – | 0.006 | – | – | – | – | – | – | – | 0.17 | – | – | – | – | – |
